Test results reported in ChEMBL document CHEMBL1131419, “Methoxy-substituted 3-formyl-2-phenylindoles inhibit tubulin polymerization” (J Med Chem, 1998).

Assays:
Tubulin (Bos taurus) = Tubulin (Bos taurus) (UniProt Q6B856+Q862L2+Q862F3); assay: Tested for its capability of competing with colchicine for binding to tubulin.; format: protein assay; parameters: concentration or dose not given beside the values; conditions: concentration not given here
Procedure, shortened: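 Calf brain tubulin (cycled, diluted 1:10 in PEM pH 6.6–6.7) incubated with 1 μM [3H]colchicine and 10 μM inhibitor (DMSO) for 30 min at 37 °C; GTP added on ice, mixture filtered through DEAE-cellulose filters, washed with PEM, bound radioactivity counted by liquid scintillation; no-tubulin mixtures as background. Mean of two independent experiments.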

Tubulin = Tubulin (Bos taurus, UniProt Q6B856+Q862L2+Q862F3); format: protein assay

Compound `CCCC1Cc2cc(O)ccc2-c2c(C=O)c3ccc(O)cc3n21` (configuration not stated) has an inhibition (Tubulin (Bos taurus)) of 40% and an IC50 (Tubulin) of 19 µM.
In the case of `COc1ccc(-c2[nH]c3ccccc3c2C=O)cc1`, the IC50 (Tubulin) is reported as 3.3 µM.
Work on `CCCCC1Cc2cc(O)ccc2-c2c(C=O)c3ccc(O)cc3n21` (configuration not stated) yielded an IC50 (Tubulin) of 8.9 µM.
Work on `COc1ccc(-c2[nH]c3cc(F)ccc3c2C=O)cc1` yielded an IC50 (Tubulin) of 1.8 µM.
In the case of `COc1ccc(-c2c(C=O)c3ccc(OC)cc3n2C)cc1`, the inhibition (Tubulin (Bos taurus)) is reported as 30%.
`COc1ccc(-c2[nH]c3cc(OC)ccc3c2C=O)cc1` showed an inhibition (Tubulin (Bos taurus)) of 23% and an IC50 (Tubulin) of 1.5 µM.
For `COc1ccc(-c2sc3cc(OC)ccc3c2C=O)cc1`, the inhibition (Tubulin (Bos taurus)) was 56% and the IC50 (Tubulin) was 1.8 µM.
In the case of `COc1ccc(-c2[nH]c3ccc(OC)cc3c2C=O)cc1`, the IC50 (Tubulin) is reported as 4 µM.
For `CCCC1Cc2cc(OC)ccc2-c2c(C=O)c3ccc(OC)cc3n21` (configuration not stated), the inhibition (Tubulin (Bos taurus)) was < 10%.
